Experimental data published in ChEMBL document CHEMBL4017495, “Identification and Characterization of the First Selective Y4 Receptor Positive Allosteric Modulator” (J Med Chem, 2017).
Active and inactive are the calls of the source. The calls are words filed in the database; no cut-off is given here.

Tests used:
[1] = molecular target: T1, Neuropeptide Y receptor type 4 (Homo sapiens, UniProt P50391); test: Positive allosteric modulation of human C-terminal eYFP-fused human NY4 receptor expressed in African green monkey COS7 cells co-expressing delta6Galphaqi4-myr assessed as potentiation of pancreatic polypeptide-mediated Ca2+ flux treated at 20 secs post baseline detection followed by addition of pancreatic polypeptide after 140 secs by Fluo2-AM fluorescent dye based-assay; assay type: functional, cell-based
Outline: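 COS7 cells stably co-expressing Y4R-eYFP and Δ6Gαqi4-myr were seeded overnight. They were loaded with 2.4 μM Fluo2-AM in HBSS/20 mM HEPES/[…] for 60 min at 37 °C, then kept in assay buffer. Fluorescence was read at ex 485/em 525 nm. Compound was added after a 20 s baseline and peptide at 140 s. Response was taken as x-fold over basal, normalized to the DMSO control, and fitted to an operational model of allosterism. Duplicates, at least three independent runs.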

[2] = molecular target: Neuropeptide Y receptor type 4 (Mus musculus) (UniProt Q61041); test: Positive allosteric modulation of NY4 receptor in mouse descending colon mucosa assessed as increase in mucosal antisecretory response to pancreatic polypeptide at 30 uM preincubated for 5 mins followed by pancreatic polypeptide addition after 20 mins
Outline: (§1)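 Mouse descending colon mucosa was mounted in Ussing chambers (0.14 cm2 exposed) in oxygenated Krebs–Henseleit at 37 °C, voltage-clamped at 0 mV, with Isc recorded continuously. After a stable basal Isc (20–30 min), basolateral pretreatment was 30 μM compound or DMSO vehicle (0.3%) for 5 min. VIP (10 nM) was given for 5–10 min, then single rat PP additions (3, 10 or 30 nM). PYY (10 nM) followed 20 min later.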

[3] = molecular target: T2, Neuropeptide Y receptor type 1/2 (Mus musculus) (UniProt Q04573+P97295); test: Positive allosteric modulation of NY1/2 receptor in mouse descending colon mucosa assessed as increase in mucosal antisecretory response to peptide YY at 30 uM preincubated for 5 mins followed by pancreatic polypeptide addition after 20 mins; outline: as §1
[4] = molecular target: T2, Neuropeptide Y receptor type 1/2 (Mus musculus); test: Positive allosteric modulation of NY1/2 receptor in mouse descending colon mucosa assessed as increase in mucosal antisecretory response to vasoactive intestinal polypeptide at 30 uM preincubated for 5 mins followed by pancreatic polypeptide addition after 20 mins; outline: as §1
[5] = molecular target: Neuropeptide Y receptor type 4 (Mus musculus) (UniProt Q61041); test: Agonist activity at NY4 receptor in mouse descending colon mucosa assessed as increase in mucosal antisecretory response at 30 uM incubated for 5 mins; outline: as §1
[6] = molecular target: T1, Neuropeptide Y receptor type 4
[7] = molecular target: T1, Neuropeptide Y receptor type 4; remark: listed apart in the source
[8] = molecular target: T1, Neuropeptide Y receptor type 4; remark: listed apart in the source
[9] = molecular target: T1, Neuropeptide Y receptor type 4; remark: listed apart in the source
[10] = molecular target: T1, Neuropeptide Y receptor type 4; remark: listed apart in the source
[11] = molecular target: T1, Neuropeptide Y receptor type 4; remark: listed apart in the source
[12] = molecular target: T1, Neuropeptide Y receptor type 4; remark: listed apart in the source
[13] = molecular target: T1, Neuropeptide Y receptor type 4; remark: listed apart in the source
[14] = molecular target: T1, Neuropeptide Y receptor type 4; remark: listed apart in the source
[15] = molecular target: T1, Neuropeptide Y receptor type 4; settings: 30 uM
[16] = molecular target: T1, Neuropeptide Y receptor type 4; settings: 30 uM; remark: listed apart in the source
[17] = molecular target: T1, Neuropeptide Y receptor type 4; settings: 30 uM; remark: listed apart in the source
[18] = molecular target: T1, Neuropeptide Y receptor type 4; settings: HEK293, 30 uM
[19] = molecular target: T1, Neuropeptide Y receptor type 4; settings: HEK293, 30 uM; remark: listed apart in the source
[20] = molecular target: T1, Neuropeptide Y receptor type 4; settings: HEK293, 30 uM; remark: listed apart in the source

T1 sequence (P50391 whole entry, the tested form may be a part): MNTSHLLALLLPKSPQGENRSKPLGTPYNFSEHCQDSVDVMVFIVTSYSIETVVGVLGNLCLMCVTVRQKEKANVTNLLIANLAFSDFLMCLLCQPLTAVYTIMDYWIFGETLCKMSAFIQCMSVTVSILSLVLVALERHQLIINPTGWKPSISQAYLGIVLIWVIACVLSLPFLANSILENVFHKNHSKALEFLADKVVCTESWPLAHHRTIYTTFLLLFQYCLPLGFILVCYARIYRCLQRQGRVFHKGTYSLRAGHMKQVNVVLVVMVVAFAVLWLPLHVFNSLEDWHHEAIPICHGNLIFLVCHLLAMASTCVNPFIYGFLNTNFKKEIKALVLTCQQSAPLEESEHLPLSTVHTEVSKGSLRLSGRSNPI
Sequence of Neuropeptide Y receptor type 4 (Mus musculus) (Q61041 whole entry): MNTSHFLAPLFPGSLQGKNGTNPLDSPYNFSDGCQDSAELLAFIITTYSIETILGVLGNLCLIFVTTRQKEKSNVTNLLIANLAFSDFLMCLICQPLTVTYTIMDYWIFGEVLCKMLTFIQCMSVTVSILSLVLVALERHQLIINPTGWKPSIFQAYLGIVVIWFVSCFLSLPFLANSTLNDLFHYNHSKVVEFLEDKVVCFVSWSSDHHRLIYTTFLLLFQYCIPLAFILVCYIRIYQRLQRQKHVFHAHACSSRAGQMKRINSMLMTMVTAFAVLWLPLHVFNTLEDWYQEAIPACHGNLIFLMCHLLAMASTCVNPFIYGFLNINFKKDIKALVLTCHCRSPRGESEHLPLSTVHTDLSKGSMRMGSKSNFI
T2 sequence (P97295 whole entry, looked up): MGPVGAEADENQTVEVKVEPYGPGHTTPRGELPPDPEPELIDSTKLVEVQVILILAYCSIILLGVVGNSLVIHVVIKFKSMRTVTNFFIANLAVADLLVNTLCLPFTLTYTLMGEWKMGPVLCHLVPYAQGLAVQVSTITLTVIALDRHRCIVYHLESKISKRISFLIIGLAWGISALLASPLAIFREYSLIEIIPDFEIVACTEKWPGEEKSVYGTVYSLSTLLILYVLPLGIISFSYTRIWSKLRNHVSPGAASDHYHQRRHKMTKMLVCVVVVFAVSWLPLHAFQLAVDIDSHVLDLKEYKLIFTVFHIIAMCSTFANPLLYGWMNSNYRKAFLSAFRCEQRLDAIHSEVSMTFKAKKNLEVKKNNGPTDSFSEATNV
T2 sequence (Q04573 whole entry, looked up): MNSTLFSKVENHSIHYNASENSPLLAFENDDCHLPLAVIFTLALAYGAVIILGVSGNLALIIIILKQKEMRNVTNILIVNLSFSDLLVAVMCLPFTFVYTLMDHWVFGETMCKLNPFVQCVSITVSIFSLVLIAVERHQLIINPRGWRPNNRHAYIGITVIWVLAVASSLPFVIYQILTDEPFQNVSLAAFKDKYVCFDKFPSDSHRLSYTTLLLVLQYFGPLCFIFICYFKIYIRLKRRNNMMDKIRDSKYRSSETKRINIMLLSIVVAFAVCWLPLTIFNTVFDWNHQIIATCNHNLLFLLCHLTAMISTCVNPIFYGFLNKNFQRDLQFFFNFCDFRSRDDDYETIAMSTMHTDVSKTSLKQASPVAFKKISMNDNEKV

EC50 [1]: 5.1 µM
Activity [2]: Active
Activity [3]: inactive
Activity [4]: inactive
Activity [5]: inactive
log(activity) [6]: 0.9
log(activity) [7]: 0.3
log(activity) [8]: 0.79
log(activity) [9]: 0.41
log(activity) [10]: 0.46
log(activity) [11]: 0.36
pKb [12]: 4.4
pKb [13]: 4.4
pKb [14]: 4.4
Emax [15]: 94%
Emax [16]: 89%
Emax [17]: 95%
Emax [18]: 118%
Emax [19]: 145%
Emax [20]: 144%
Structure (SMILES): CC(C)(C)c1ccc(OC2CCCCC2O)cc1 (stereo not given)
